From ChEMBL document CHEMBL1137780, “Isocombretastatins a versus combretastatins a: the forgotten isoCA-4 isomer as a highly promising cytotoxic and antitubulin agent” (J Med Chem, 2009)
Activity calls are given as the source filed them. The rule behind the calls is not given here.

Experiments:
HCT-116 [1] = test: Cytotoxicity against human HCT116 cells after 72 hrs; type: functional, cell-based; settings: HCT-116, 72 h
Procedure, shortened: (§1)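 Human tumour cell lines (H1299 non-small-cell lung carcinoma, HCT116 colon carcinoma) were exposed to the test drug for 72 h. IC50 is the concentration that reduced cell growth by 50%, taken as the average of three experiments.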

K562 [2] = test: Cytotoxicity against human K562 cells after 72 hrs; type: functional, cell-based; settings: K562, 72 h
Procedure, shortened: (§2)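 Human K562 (chronic myelogenous leukemia) or MDA-MB231 (breast cancer) cells exposed to compound for 72 h; IC50 taken as concentration reducing cell growth by 50%, averaged over three experiments.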

[3] = Cytotoxicity against human H1299 cells after 72 hrs; type: functional, cell-based; settings: NCI-H1299, 72 h; procedure, shortened: as §1
MDA-MB-231 = test: Cytotoxicity against human MDA-MB-231 cells after 72 hrs; type: functional, cell-based; settings: MDA-MB-231, 72 h; procedure, shortened: as §2
[4] = Inhibition of tubulin polymerization assessed as blockade of microtubule assembly
NCI-H460 [5] = test: Cytotoxicity against human H460 cells; type: functional, cell-based
HCT-116 [6] = test: Ratio of IC50 of drug to IC50 for combretastatin CA-4 against human HCT116 cells; type: functional
[7] = Cytotoxicity against human NCI60 cells; type: functional
K562 [8] = test: Cell cycle arrest in human K562 cells assessed as increase in G2/M phase accumulation after 24 hrs; type: functional, cell-based
Procedure, shortened: (§3)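 K562 leukemia cells cultured 24 h with increasing concentrations of test agent; DNA content measured by propidium iodide staining and flow cytometry to give cell-cycle phase distribution (G1, S, G2/M).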

K562 [9] = test: Cell cycle arrest in human K562 cells assessed as decrease in S phase accumulation after 24 hrs; type: functional, cell-based; procedure, shortened: as §3
K562 [10] = test: Cell cycle arrest in human K562 cells assessed as decrease in G1 phase accumulation after 24 hrs; type: functional, cell-based; procedure, shortened: as §3
P388 = test: Cytotoxicity against mouse P388 cells; type: functional; settings: read-out: ED50 (the source's name)
NCI-H460 [11] = test: Ratio of IC50 of drug to IC50 for combretastatin CA-4 against human H460 cells; type: functional
Colon 26 = test: Ratio of IC50 of drug to IC50 for combretastatin CA-4 against mouse Colon 26 cells; type: functional

Structure (SMILES): C=C(c1cc(OC)c(OC)c(OC)c1)c1ccc(OC)c(O)c1O
- IC50 (HCT-116 [1]): 850 nM
- IC50 (K562 [2]): 750 nM
- IC50 [3]: 2000 nM
- IC50 (MDA-MB-231): 820 nM
- IC50 ([4]; read-out: IC50): 2100 nM

Structure (SMILES): COc1ccc(C(=C(F)F)c2cc(OC)c(OC)c(OC)c2)cc1O
- IC50 ([4]; read-out: IC50): 2500 nM
- Activity (NCI-H460 [5]): Active
- Ratio IC50 (HCT-116 [6]): 2.6

Structure (SMILES): COc1ccc(/C=C\c2cc(OC)c(OC)c(OC)c2)cc1O [COMBRETASTATIN A4]
- GI50 [7]: 3.2 nM
- IC50 (HCT-116 [1]): 2.3 nM
- IC50 (K562 [2]): 3.6 nM
- IC50 [3]: 5 nM
- IC50 (MDA-MB-231): 3 nM

Structure (SMILES): C=C(c1ccc(OC)c(O)c1)c1cc(OC)c(OC)c(OC)c1
- IC50 (HCT-116 [1]): 2.5 nM
- IC50 (K562 [2]): 5 nM
- IC50 [3]: 5 nM
- IC50 (MDA-MB-231): 4 nM
- IC50 ([4]; read-out: IC50): 2200 nM
- Activity (K562 [8]): Dose-dependent effect
- Activity (K562 [9]): Active
- Activity (K562 [10]): Active

Structure (SMILES): C=C(c1ccc(OC)c(O)c1)c1cc(OC)c2c(c1)OCO2
- IC50 (HCT-116 [1]): 38 nM
- IC50 (K562 [2]): 38 nM
- IC50 [3]: 32 nM
- IC50 (MDA-MB-231): 48 nM
- IC50 ([4]; read-out: IC50): 3400 nM

Structure (SMILES): COc1cc2c(c(OC)c1OC)-c1ccc(OC)c(=O)cc1[C@@H](NC(C)=O)CC2 [COLCHICINE]
- IC50 (HCT-116 [1]): 32 nM
- IC50 (K562 [2]): 29 nM
- IC50 [3]: 30 nM
- IC50 (MDA-MB-231): 26 nM
- IC50 ([4]; read-out: IC50): 2100 nM

Structure (SMILES): COc1ccc(/C=C\c2cc(OC)c3c(c2)OCO3)cc1O [Combretastatin A-2]
- GI50 [7]: 31.6 nM

Structure (SMILES): COc1ccc(/C=C\c2cc(O)c(OC)c(OC)c2)cc1O
- EC50 (P388): 26 nM

Structure (SMILES): COc1ccc(/C(F)=C(/F)c2cc(OC)c(OC)c(OC)c2)cc1O
- Activity (NCI-H460 [5]): Active
- Ratio IC50 (NCI-H460 [11]): 1.6

Structure (SMILES): COc1ccc(C(=O)c2cc(OC)c(OC)c(OC)c2)cc1O [PHENSTATIN]
- IC50 (HCT-116 [1]): 33 nM
- IC50 (K562 [2]): 41 nM
- IC50 [3]: 21 nM
- IC50 (MDA-MB-231): 28 nM
- IC50 ([4]; read-out: IC50): 2000 nM

Structure (SMILES): COc1ccc(/C=C\c2cc(O)c(OC)c(OC)c2)cc1OC
- EC50 (P388): 900 nM

Structure (SMILES): COc1ccc(/C=C(/C#N)c2cc(OC)c(OC)c(OC)c2)cc1O
- Ratio IC50 (Colon 26): 1.3

Structure (SMILES): C=C(c1ccc(OC)c(O)c1)c1cc(O)c(OC)c(OC)c1
- IC50 (HCT-116 [1]): 34 nM
- IC50 (K562 [2]): 52 nM
- IC50 [3]: 25 nM
- IC50 (MDA-MB-231): 8 nM
- IC50 ([4]; read-out: IC50): 5000 nM

Structure (SMILES): C=C(c1ccc(OC)c(OC)c1)c1cc(O)c(OC)c(OC)c1
- IC50 (HCT-116 [1]): 2800 nM
- IC50 (K562 [2]): 3100 nM
- IC50 [3]: 5000 nM
- IC50 (MDA-MB-231): 3000 nM
- IC50 [4]: Not Active

Structure (SMILES): COc1ccc(/C=C\c2cc(OC)c(OC)c(OC)c2)c(O)c1O [COMBRETASTATIN A-1]
- GI50 [7]: 16.2 nM

Structure (SMILES): COc1ccc(/C(=C/C#N)c2cc(OC)c(OC)c(OC)c2)cc1O (mixture of isomers)
- IC50 (HCT-116 [1]): 3 nM
- IC50 ([4]; read-out: IC50): 4300 nM
- Ratio IC50 (HCT-116 [6]): 1.3
